These results are taken from BindingDB's records for doi:10.1021/jm1008924 (Genentech, 2011).

Assay [1] has as its target T1, Sonic hedgehog protein (Homo sapiens, UniProt Q15465). As to the kind of experiment: Inhibition of human SHH pathway in mouse S12 cells assessed as GLI-mediated transcriptional activity after 48 hrs by luciferase reporter gene assay in presence of 0.5 mg/mL human alpha-1-acid glycoprotein. The gist of the method:
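Mouse C3H10T1/2-derived S12 cells carrying a stably integrated GLI-luciferase reporter. Grown in high-glucose DMEM with 10% FBS, replated, then switched to 0.5% FBS to induce cilia. Shh, human AAG (0, 0.5, 1 or 5 mg/mL) and compound added. Luciferase (Dual-Glo) read after 48 h. Mean of four experiments ±SD.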

Assay [2] concerns the target T1, Sonic hedgehog protein. The assay is described as follows: Inhibition of human SHH pathway in mouse S12 cells assessed as GLI-mediated transcriptional activity after 48 hrs by luciferase reporter gene assay. For orientation: In a reporter assay the amount or activity of a reporter protein is the signal.

What is called IC50 is the concentration that gives 50% inhibition.

T1 sequence (Q15465 24-197 limits assumed): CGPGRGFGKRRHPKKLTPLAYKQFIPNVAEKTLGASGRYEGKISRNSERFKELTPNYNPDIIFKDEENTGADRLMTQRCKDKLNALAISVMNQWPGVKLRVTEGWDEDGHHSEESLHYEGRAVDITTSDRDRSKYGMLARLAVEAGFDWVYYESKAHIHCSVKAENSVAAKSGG

On to `CS(=O)(=O)c1ccc(C(=O)Nc2ccc(Cl)c(-c3ccccn3)c2)c(Cl)c1` [2-chloro-N-(4-chloro-3-(pyridin-2-yl)phenyl)-4-(methylsulfonyl)benzamide], for which the IC50 on Sonic hedgehog protein [1] amounted to 1750 nM; at Sonic hedgehog protein [2], 15 nM.
